Experimental data: ChEMBL document CHEMBL1177718, “Phosphoramidate ProTides of 2'-C-methylguanosine as highly potent inhibitors of hepatitis C virus. Study of their in vitro and in vivo properties” (J Med Chem, 2010)
pEC50: −log10 of the molar value.

Assays:
Liver [1] = experiment: Dose normalized AUC in ICR mouse liver at 50 mg/kg, po by LC-MS/MS analysis; format: ADME, organism-based; set-up: dose 50 mg/kg, route oral; conditions: in vivo
Liver [2] = experiment: AUC (0 to 6 hrs) in ICR mouse liver at 50 mg/kg, po by LC-MS/MS analysis; format: ADME, organism-based; set-up: time < 6 hr, dose 50 mg/kg, route oral; conditions: in vivo
[3] = Metabolic stability in dog plasma assessed as compound remaining at 1 ug/ml after 30 mins; format: ADME, cell-free, Canis lupus familiaris; conditions: read-out: Stability
In short: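 Duplicate incubations; compound at final 1 μg/mL in plasma preincubated and kept at […]; samples taken at 30 or 240 min, quenched with ice-cold acetonitrile, centrifuged, supernatant diluted with water; parent quantified by LC-MS/MS (Polar-RP column, formic acid water/acetonitrile gradient, positive ion mode); % remaining reported.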

Liver [4] = experiment: AUC (0 to 24 hrs) in ICR mouse liver at 50 mg/kg, po by LC-MS/MS analysis; format: ADME, organism-based; set-up: time < 24 hr, dose 50 mg/kg, route oral; conditions: in vivo
Plasma = experiment: Dose normalized AUC in ICR mouse plasma at 50 mg/kg, po by LC-MS/MS analysis; format: ADME, organism-based; set-up: dose 50 mg/kg, route oral; conditions: in vivo
Hepatitis C virus = experiment: Antiviral activity against HCV1b infected in human HuH7 cells assessed as inhibition of viral replication after 48 hrs by luciferase reporter gene assay; format: functional, organism-based, Hepacivirus hominis; conditions: genotype 1b, Huh-7, 48 h
In short: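 Huh7 cells carrying genotype 1b bicistronic subgenomic replicon, seeded 2 × 10⁴/well without G-418; compounds added 18-24 h later, 48 h exposure; 3× or 4× serial dilutions over 0.0001-10 μM in triplicate/quadruplicate; Renilla luciferase read-out versus untreated cells; EC₅₀ by four-parameter sigmoidal nonlinear regression; at least three independent assays.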

[5] = Metabolic stability in mouse plasma assessed as compound remaining at 1 ug/ml after 30 mins; format: ADME, cell-free; conditions: read-out: Stability
[6] = Cytotoxicity against human HuH7 cells after 72 hrs by celltiter-glo assay; format: cell-based, Huh-7
In short: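 Replicon 1b Huh7 cells seeded 2 × 10⁴/well; after 24 h, 11 serial 2× dilutions from 100 μM (three repeats each) with no-compound control; 72 h at 37 °C, CO₂, log-phase growth; viability by CellTiter-Glo luminescence; CC₅₀ = concentration giving 50% signal.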

Homo sapiens = species on record: Homo sapiens; experiment: Metabolic stability in human plasma assessed as compound remaining at 1 ug/ml after 30 mins
[7] = Cmax in ICR mouse plasma at 50 mg/kg, po by LC-MS/MS analysis; format: ADME, organism-based; set-up: dose 50 mg/kg, route oral
[8] = Metabolic stability in human liver S9 fraction assessed as compound remaining at 10 uM after 60 mins by HPLC analysis in absence of NADP; format: ADME, subcellular; conditions: read-out: Stability
In short: (§1)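 Liver or intestinal S9 at final 1 mg/mL in 50 mM potassium phosphate, with or without NADPH-regenerating system (1.3 mM NADP, 3.3 mM glucose-6-phosphate, 0.4 U/mL G6PDH, 3.3 mM MgCl₂); 10 min preincubation at 37 °C; compound at final 10 μM; samples at start and 60 min quenched in cold acetonitrile, centrifuged, HPLC; % parent remaining.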

[9] = Metabolic stability in rat liver S9 fraction assessed as compound remaining at 10 uM after 60 mins by HPLC analysis in presence of NADP; format: ADME, subcellular; conditions: read-out: Stability
In short: (§2)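 Rat liver or intestinal S9 at 1 mg/mL final in 50 mM potassium phosphate, with or without NADPH-regenerating system (final 1.3 mM NADP, 3.3 mM glucose-6-phosphate, 0.4 U/mL G6P dehydrogenase, 3.3 mM MgCl2). Preincubated 10 min at 37 °C with shaking, started with compound at 10 μM final. Samples taken at 0 and 60 min, quenched in cold acetonitrile, centrifuged, and parent disappearance measured by HPLC.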

[10] = Metabolic stability in cynomolgus monkey intestine S9 fraction assessed as compound remaining at 10 uM after 30 mins by HPLC analysis in presence of NADP; format: ADME, tissue-based, Macaca fascicularis; conditions: read-out: Stability
[11] = Metabolic stability in human intestine S9 fraction assessed as compound remaining at 10 uM after 60 mins by HPLC analysis in absence of NADP; format: ADME, tissue-based; conditions: read-out: Stability; in short: as §1
[12] = Metabolic stability in rat liver S9 fraction assessed as compound remaining at 10 uM after 60 mins by HPLC analysis in absence of NADP; format: ADME, subcellular; conditions: read-out: Stability; in short: as §2
[13] = Metabolic stability in dog intestine S9 fraction assessed as compound remaining at 10 uM after 60 mins by HPLC analysis in absence of NADP; format: ADME, tissue-based, Canis lupus familiaris; conditions: read-out: Stability; in short: as §1
[14] = Metabolic stability in dog intestine S9 fraction assessed as compound remaining at 10 uM after 60 mins by HPLC analysis in presence of NADP; format: ADME, tissue-based, Canis lupus familiaris; conditions: read-out: Stability; in short: as §1
[15] = Metabolic stability in cynomolgus monkey liver S9 fraction assessed as compound remaining at 10 uM after 30 mins by HPLC analysis in presence of NADP; format: ADME, subcellular, Macaca fascicularis; conditions: read-out: Stability
[16] = Metabolic stability in rat intestine S9 fraction assessed as compound remaining at 10 uM after 60 mins by HPLC analysis in absence of NADP; format: ADME, tissue-based; conditions: read-out: Stability; in short: as §2
[17] = Metabolic stability in dog liver S9 fraction assessed as compound remaining at 10 uM after 60 mins by HPLC analysis in presence of NADP; format: ADME, subcellular, Canis lupus familiaris; conditions: read-out: Stability; in short: as §1
[18] = Metabolic stability in human liver S9 fraction assessed as compound remaining at 10 uM after 60 mins by HPLC analysis in presence of NADP; format: ADME, subcellular; conditions: read-out: Stability; in short: as §1
[19] = Metabolic stability in mouse plasma assessed as compound remaining at 1 ug/ml after 4 hrs; format: ADME, cell-free; conditions: read-out: Stability
[20] = Metabolic stability in human intestine S9 fraction assessed as compound remaining at 10 uM after 60 mins by HPLC analysis in presence of NADP; format: ADME, tissue-based; conditions: read-out: Stability; in short: as §1
[21] = Metabolic stability in cynomolgus monkey liver S9 fraction assessed as compound remaining at 10 uM after 30 mins by HPLC analysis in absence of NADP; format: ADME, subcellular, Macaca fascicularis; conditions: read-out: Stability
[22] = Metabolic stability in cynomolgus monkey intestine S9 fraction assessed as compound remaining at 10 uM after 30 mins by HPLC analysis in absence of NADP; format: ADME, tissue-based, Macaca fascicularis; conditions: read-out: Stability
[23] = Metabolic stability in dog liver S9 fraction assessed as compound remaining at 10 uM after 60 mins by HPLC analysis in absence of NADP; format: ADME, subcellular, Canis lupus familiaris; conditions: read-out: Stability; in short: as §1
[24] = Metabolic stability in rat intestine S9 fraction assessed as compound remaining at 10 uM after 60 mins by HPLC analysis in presence of NADP; format: ADME, tissue-based; conditions: read-out: Stability; in short: as §2
[25] = Metabolic stability in cynomolgus monkey liver S9 fraction assessed as compound remaining at 10 uM after 60 mins by HPLC analysis in presence of NADP; format: ADME, subcellular, Macaca fascicularis; conditions: read-out: Stability; in short: as §1
[26] = Metabolic stability in cynomolgus monkey intestine S9 fraction assessed as compound remaining at 10 uM after 60 mins by HPLC analysis in absence of NADP; format: ADME, tissue-based, Macaca fascicularis; conditions: read-out: Stability; in short: as §1
[27] = Metabolic stability in cynomolgus monkey intestine S9 fraction assessed as compound remaining at 10 uM after 60 mins by HPLC analysis in presence of NADP; format: ADME, tissue-based, Macaca fascicularis; conditions: read-out: Stability; in short: as §1
[28] = Metabolic stability in cynomolgus monkey liver S9 fraction assessed as compound remaining at 10 uM after 60 mins by HPLC analysis in absence of NADP; format: ADME, subcellular, Macaca fascicularis; conditions: read-out: Stability; in short: as §1

| AUC (Liver [1]) | AUC (Liver [2]) | remaining at 0.5 h, 1 ug/ml [3] | AUC (Plasma) | pEC50 (Hepatitis C virus) | remaining at 0.5 h, 1 ug/ml [5] | remaining at 0.5 h, 1 ug/ml (Homo sapiens) | Cmax [7] | SMILES | CC50 at 72 h [6] | remaining at 1 h, 10 µM [8] | remaining at 1 h, 10 µM [9] | remaining at 1 h, 10 µM [11] | remaining at 1 h, 10 µM [12] | remaining at 1 h, 10 µM [13] | remaining at 1 h, 10 µM [14] | remaining at 1 h, 10 µM [16] | remaining at 1 h, 10 µM [17] | remaining at 1 h, 10 µM [18] | remaining at 4 h, 1 ug/ml [19] | remaining at 1 h, 10 µM [20] | further results |
| --- | --- | --- | --- | --- | --- | --- | --- | --- | --- | --- | --- | --- | --- | --- | --- | --- | --- | --- | --- | --- | --- |
| 77 ng·h/g | 815 ng·h/g | 95% | 33 ng·h/mL | 6.00 | 95% | 97% | 185 ng/mL | CC(C)[C@H](NP(=O)(OC[C@H]1O[C@@H](n2cnc3c(=O)[nH]c(N)nc32)[C@](C)(O)[C@@H]1O)Oc1cccc2ccccc12)C(=O)OC1CCCCC1 (stereo partly drawn) | > 100000 nM | – | – | – | – | – | – | – | – | – | – | – | AUC (Liver [4]): 3860 ng·h/g |
| – | – | – | – | 6.05 | 100% | – | – | CC[C@H](C)[C@H](NP(=O)(OC[C@H]1O[C@@H](n2cnc3c(=O)[nH]c(N)nc32)[C@](C)(O)[C@@H]1O)Oc1cccc2ccccc12)C(=O)OCc1ccccc1 (stereo partly drawn) | > 50000 nM | 83% | 37% | 74% | 78% | 96% | 87% | 70% | 64% | 29% | 95% | 52% | remaining at 1 h, 10 µM [25]: 0%; remaining at 1 h, 10 µM [26]: 95%; remaining at 1 h, 10 µM [27]: 29%; remaining at 1 h, 10 µM [23]: 84%; remaining at 1 h, 10 µM [28]: 89%; remaining at 1 h, 10 µM [24]: 71% |
| 18 ng·h/g | 880 ng·h/g | 100% | 49 ng·h/mL | 6.37 | 69% | 77% | 518 ng/mL | CC(C)[C@H](NP(=O)(OC[C@H]1O[C@@H](n2cnc3c(=O)[nH]c(N)nc32)[C@](C)(O)[C@@H]1O)Oc1cccc2ccccc12)C(=O)OCc1ccccc1Cl (stereo partly drawn) | > 100000 nM | – | – | – | – | – | – | – | – | – | – | – | – |

| SMILES | AUC (Liver [1]) | AUC (Liver [2]) | remaining at 0.5 h, 1 ug/ml [3] | AUC (Plasma) | pEC50 (Hepatitis C virus) | remaining at 0.5 h, 1 ug/ml [5] | remaining at 0.5 h, 1 ug/ml (Homo sapiens) | Cmax [7] | CC50 at 72 h [6] | remaining at 1 h, 10 µM [8] | remaining at 1 h, 10 µM [9] | remaining at 1 h, 10 µM [11] | remaining at 1 h, 10 µM [12] | remaining at 1 h, 10 µM [13] | remaining at 1 h, 10 µM [14] | remaining at 1 h, 10 µM [16] | remaining at 1 h, 10 µM [17] | remaining at 1 h, 10 µM [18] | remaining at 4 h, 1 ug/ml [19] | remaining at 1 h, 10 µM [20] | further results |
| --- | --- | --- | --- | --- | --- | --- | --- | --- | --- | --- | --- | --- | --- | --- | --- | --- | --- | --- | --- | --- | --- |
| CC(C)[C@H](NP(=O)(OC[C@H]1O[C@@H](n2cnc3c(=O)[nH]c(N)nc32)[C@](C)(O)[C@@H]1O)Oc1cccc2ccccc12)C(=O)OCc1ccccc1 (stereo partly drawn) | 97 ng·h/g | 1940 ng·h/g | – | 40 ng·h/mL | 6.12 | 89% | – | 504 ng/mL | > 100000 nM | 78% | 8% | 70% | 62% | 72% | 56% | 81% | 56% | 0% | 66% | 24% | remaining at 0.5 h, 10 µM [10]: 25%; remaining at 0.5 h, 10 µM [15]: 0%; remaining at 0.5 h, 10 µM [21]: 77%; remaining at 0.5 h, 10 µM [22]: 77%; remaining at 1 h, 10 µM [23]: 75%; remaining at 1 h, 10 µM [24]: 65% |
